{"data": "Measured values pooled from the literature", "target": "Serine/threonine-protein kinase tousled-like 1 (TLK1, Homo sapiens, UniProt Q9UKI8)", "One construct used (Q9UKI8 1-766)": "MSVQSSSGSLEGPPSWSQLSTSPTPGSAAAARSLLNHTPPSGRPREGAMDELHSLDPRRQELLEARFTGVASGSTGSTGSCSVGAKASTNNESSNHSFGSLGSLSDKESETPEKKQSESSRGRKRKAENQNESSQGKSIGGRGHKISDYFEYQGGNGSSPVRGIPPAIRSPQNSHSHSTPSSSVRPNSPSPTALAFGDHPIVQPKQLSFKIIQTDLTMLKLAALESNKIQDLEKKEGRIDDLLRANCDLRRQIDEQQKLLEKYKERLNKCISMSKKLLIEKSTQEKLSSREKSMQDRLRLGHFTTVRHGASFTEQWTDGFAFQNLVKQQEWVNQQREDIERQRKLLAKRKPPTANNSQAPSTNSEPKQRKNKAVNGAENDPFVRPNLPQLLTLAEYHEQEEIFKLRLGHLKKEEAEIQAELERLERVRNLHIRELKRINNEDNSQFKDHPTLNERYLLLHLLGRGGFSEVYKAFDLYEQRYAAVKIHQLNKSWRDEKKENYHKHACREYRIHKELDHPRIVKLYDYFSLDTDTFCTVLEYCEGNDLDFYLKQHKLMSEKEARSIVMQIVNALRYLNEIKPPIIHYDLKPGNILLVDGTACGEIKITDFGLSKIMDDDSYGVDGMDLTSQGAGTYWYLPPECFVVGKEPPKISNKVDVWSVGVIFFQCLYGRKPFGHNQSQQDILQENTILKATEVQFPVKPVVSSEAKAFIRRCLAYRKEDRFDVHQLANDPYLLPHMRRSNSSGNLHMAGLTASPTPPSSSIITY", "note": "Protocols differ between the studies behind these lines."}
{"SMILES": "COc1ncc2cc3ccccc3nc2c1C#N", "assay": "cell-free assay, competition with immobilised ligand", "setting": "5 µM", "remaining binding [%]": 86}
{"SMILES": "c1cncc(-c2cccc(Nc3nccc(NC4CCCCC4)n3)c2)c1", "assay": "binding, competition with immobilised ligand", "setting": "10 µM", "remaining binding [%]": 100}
{"SMILES": "CCN1CCN(Cc2ccc(C(=O)Nc3ccc(C)c(Oc4ccc5c(c4)CC(=O)N5)c3)cc2C(F)(F)F)CC1", "assay": "binding, competition with immobilised ligand", "setting": "1 µM", "remaining binding [%]": 88}
{"SMILES": "O=C1NC(c2ccccn2)Sc2ccccc21 (centres unmarked)", "assay": "cell-free assay, competition with immobilised ligand", "setting": "1 µM", "remaining binding [%]": 94}
{"SMILES": "CN(c1nccc(-c2cnn3ncccc23)n1)C1CC1", "assay": "binding", "setting": "1 µM", "remaining binding [%]": 100}
{"SMILES": "O=C(c1ccc(Nc2ncc(Cl)c(-c3cc4ccccc4s3)n2)cc1)N1CCC(N2CCCC2)CC1", "assay": "binding, competition with immobilised ligand", "setting": "1 µM", "remaining binding [%]": 32}
{"SMILES": "O=C(NCC1CCOCC1)c1n[nH]cc1NC(=O)c1c(F)cccc1F", "assay": "binding, competition with immobilised ligand", "setting": "1 µM", "remaining binding [%]": 87}
{"SMILES": "CN(C)c1nccc(-c2cnc3ncccn23)n1", "assay": "binding", "setting": "1 µM", "remaining binding [%]": 81}
{"SMILES": "Cc1c[nH]c2nccc(Oc3c(F)cc(Nc4cc(Cl)nc(N)n4)cc3F)c12", "assay": "cell-free assay, competition with immobilised ligand", "setting": "0.1 µM", "remaining binding [%]": 100}
{"SMILES": "N[C@H]1CCN(c2nccc(-c3cnn4ncccc34)n2)C1", "assay": "binding", "setting": "1 µM", "remaining binding [%]": 64}
{"SMILES": "O=C(NC[C@@H]1[C@H]2CN(C(=O)OCc3cc(C(F)(F)F)cc(C(F)(F)F)c3)C[C@@H]12)c1ccc2[nH]nnc2c1", "assay": "cell-free assay, competition with immobilised ligand", "setting": "1 µM", "remaining binding [%]": 68}
{"SMILES": "CC1CCCN1c1nccc(-c2cnn3ncccc23)n1 (centres unmarked)", "assay": "binding", "setting": "1 µM", "remaining binding [%]": 97}
{"SMILES": "O=C(NCCCN1CCOCC1)c1ccc(Nc2nccc(-c3cc4ccccc4s3)n2)cc1", "assay": "binding, competition with immobilised ligand", "setting": "1 µM", "remaining binding [%]": 63}
{"SMILES": "COc1cnc(Nc2cccc(S(N)(=O)=O)c2)nc1N1CCN(c2ccccc2)C(=O)C1", "assay": "binding, competition with immobilised ligand", "setting": "1 µM", "remaining binding [%]": 97}
{"SMILES": "O=C(Nc1cccnn1)N1CC(C/C=C/c2cncc(Oc3ccc(C(F)(F)F)cn3)n2)C1", "assay": "cell-free assay, competition with immobilised ligand", "setting": "1 µM", "remaining binding [%]": 98}
{"SMILES": "Cc1cnc(Nc2ccc(C(=O)N3CCC(N4CCCC4)CC3)cc2)nc1-c1cc2ccccc2s1", "assay": "binding, competition with immobilised ligand", "setting": "1 µM", "remaining binding [%]": 21}
{"SMILES": "O=C(Nc1ccc(Oc2ccc(F)cc2)cc1)N1CCc2ncccc2[C@H]1c1ccc(F)cc1", "assay": "cell-free assay, competition with immobilised ligand", "setting": "1 µM", "remaining binding [%]": 100}
{"SMILES": "F[C@@H]1CCN(c2nccc(-c3cnn4ncccc34)n2)C1", "assay": "binding", "setting": "1 µM", "remaining binding [%]": 100}
{"SMILES": "Cc1nccc(COC(=O)N2C[C@@H]3[C@@H](CNC(=O)c4ccc5[nH]nnc5c4)[C@@H]3C2)n1", "assay": "cell-free assay, competition with immobilised ligand", "setting": "1 µM", "remaining binding [%]": 87}
{"SMILES": "C[C@@H]1CCN(c2nccc(-c3cnn4ncccc34)n2)C1", "assay": "binding", "setting": "1 µM", "remaining binding [%]": 79}
